Assay [1] concerns RAW264.7. The assay is described as follows: Inhibition of multinucleated cell formation in RANKL-stimulated mouse RAW264.7 cells after 3 days by TRAP staining. It is filed as functional, cell-based. In outline: (§1)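 RAW264.7 cells in α-MEM with RANKL, with or without compound, cultured 3 days at 37 °C, 5% CO2. Fixed in acetone/citrate for 30 s, then TRAP-stained with a kit. TRAP+ cells with ≥4 nuclei scored as MNCs by light microscopy, counting four fields, repeated four times. Relative MNC number reported as mean ± SD of triplicates; ANOVA with Dunnett's test.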

Assay [2] has as its system RAW264.7. The assay is described as follows: Inhibition of NFATc1 expression in RANKL-stimulated mouse RAW264.7 cells after 48 hrs by immunoblotting. It is filed as functional, cell-based. In outline:
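RAW264.7 cells in α-MEM cultured with RANKL plus test compound for 48 h. Lysates in HEPES pH 7.8/NaCl/EDTA/MgCl2/DTT buffer with protease inhibitors, run on 8% SDS-PAGE and transferred to nitrocellulose. Blocked in 5% milk/PBS-Tween, then anti-NFATc1 primary overnight at 4 °C with GAPDH as loading control. Detected with HRP secondary and ECL.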

Assay [3] is described as follows: Inhibition of NF-kappaB transfected in LPS-stimulated mouse RAW264.7 cells. It is filed as cell-based.
Assay [4] has as its system RAW264.7. Put plainly: Inhibition of multinucleated cell formation in RANKL-stimulated mouse RAW264.7 cells at 0.5 to 2 uM after 3 days by TRAP staining. It is filed as functional, cell-based. In a few lines: as §1
In assay [5] the test system is RAW264.7. The assay is described as follows: Inhibition of bone resorption by mature osteoclast in RANKL-stimulated mouse RAW264.7 cells pretreated for 1 hr measured after 8 days. The format is functional, cell-based. In a few lines: (§2)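 RAW264.7 cells pretreated with compound for 1 h, then RANKL (50 ng/ml) added on calcium phosphate apatite-coated plates. Incubated 8 days, then 5% sodium hypochlorite for 5 min, washed, dried and photographed. Total resorbed pit area (mm²) given as mean ± SD of triplicates.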

Assay [6] addresses T1, Nuclear factor of activated T-cells, cytoplasmic 1 (Mus musculus) (UniProt O88942).
T1 sequence (whole entry): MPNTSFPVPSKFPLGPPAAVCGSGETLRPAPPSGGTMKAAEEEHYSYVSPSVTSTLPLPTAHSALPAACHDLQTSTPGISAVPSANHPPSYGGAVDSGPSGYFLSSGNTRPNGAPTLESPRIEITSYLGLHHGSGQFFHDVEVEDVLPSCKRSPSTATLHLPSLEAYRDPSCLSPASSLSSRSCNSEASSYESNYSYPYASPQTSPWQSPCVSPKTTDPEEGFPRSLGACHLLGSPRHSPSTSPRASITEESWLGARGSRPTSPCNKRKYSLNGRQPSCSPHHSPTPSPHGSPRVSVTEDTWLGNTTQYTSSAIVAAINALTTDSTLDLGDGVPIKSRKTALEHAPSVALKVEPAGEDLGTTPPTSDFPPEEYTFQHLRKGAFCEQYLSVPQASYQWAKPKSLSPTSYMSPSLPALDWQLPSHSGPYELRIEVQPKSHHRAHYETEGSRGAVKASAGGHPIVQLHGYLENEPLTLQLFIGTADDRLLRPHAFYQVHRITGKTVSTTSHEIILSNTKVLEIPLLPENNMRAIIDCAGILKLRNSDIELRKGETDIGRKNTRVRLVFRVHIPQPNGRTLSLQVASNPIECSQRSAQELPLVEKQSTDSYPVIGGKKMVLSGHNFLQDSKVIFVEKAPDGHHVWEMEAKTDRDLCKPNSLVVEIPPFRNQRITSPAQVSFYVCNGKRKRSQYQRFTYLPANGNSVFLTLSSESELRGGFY
Put plainly: Inhibition of NFATc1 pathway in RANKL-stimulated mouse RAW264.7 cells at 1 to 2 uM. The format is cell-based.

The test system of assay [7] is RAW264.7. Put plainly: Inhibition of bone resorption by mature osteoclast in RANKL-stimulated mouse RAW264.7 cells at 2 uM pretreated for 1 hr measured after 8 days. It is filed as functional. In outline: as §2
In assay [8] the test system is RAW264.7. Put plainly: Inhibition of osteoclastogenesis in RANKL-stimulated mouse RAW264.7 cells at 1 to 2 uM. The format is functional, cell-based.
In assay [9] the test system is RAW264.7. The assay is described as follows: Inhibition of NF-kappaB activation transfected in RANKL-stimulated mouse RAW264.7 cells at 1 to 2 uM. The format is cell-based.

Active and inactive are the calls of the source. The rule behind the calls is not given here.

With `OC/C=C/c1ccccc1`, the result in [1] was inactive.

For `O=C/C=C/c1ccccc1` [CINNAMALDEHYDE], the result in assay [2], in assay [4] and in assay [5] was Active. The compound also yielded an IC50 in assay [3] of 43 µM.

Take `COc1ccccc1/C=C/C=O`: the result in assay [6], in [2], in assay [8], in assay [4] and in assay [5] was Active. Besides, the inhibition at 2 µM in assay [7] amounted to 95%. The compound also registered an IC50 in assay [3] of 31 µM. Further, the outcome in assay [9] was inactive.

In the case of `O=C(O)/C=C/c1ccccc1`, in assay [1], the result was inactive.

Broadly, the IC50 is the concentration that inhibits the measured activity by half. Higher therefore signals weaker potency in that assay. One may read the inhibition as the change of the read-out against control, counted positive when it falls.

These data come from ChEMBL document CHEMBL1152242, “Aldehydic components of cinnamon bark extract suppresses RANKL-induced osteoclastogenesis through NFATc1 downregulation” (Bioorg Med Chem, 2008).
